Data from ChEMBL document CHEMBL3580615, “Isolation and Characterization of Dammarane-Type Saponins from Gynostemma pentaphyllum and Their Inhibitory Effects on IL-6-Induced STAT3 Activation” (J Nat Prod, 2015).

test: Cytotoxicity against human Hep3B cells after 48 hrs by MTT assay; assay type: cell-based; details: hep 3b2, 48 h
Procedure, shortened: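 Hep3B cells plated and grown 24 h in 96-well plates, then switched to serum-free medium. Samples added at indicated concentrations for 48 h. Viability read by MTT assay.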

Compound | Activity
CC(C)/C=C/C[C@](C)(O[C@@H]1O[C@H](CO[C@@H]2O[C@@H](C)[C@H](O)[C@@H](O)[C@H]2O)[C@@H](O)[C@H](O)[C@H]1O)[C@H]1CC[C@]2(C)[C@@H]1[C@H](O)C[C@@H]1[C@@]3(C)CC[C@H](O[C@@H]4O[C@H](CO)[C@@H](O)[C@H](O)[C@H]4O[C@@H]4O[C@H](CO)[C@@H](O)[C@H](O)[C@H]4O)C(C)(C)[C@@H]3CC[C@]12C | Non-toxic
CC(C)(/C=C/C[C@](C)(O[C@@H]1O[C@H](CO)[C@@H](O)[C@H](O)[C@H]1O)[C@H]1CC[C@]2(C)[C@@H]1[C@H](O)C[C@@H]1[C@@]3(C)C[C@@H](O)[C@H](O[C@@H]4O[C@H](CO)[C@@H](O)[C@H](O)[C@H]4O[C@@H]4O[C@H](CO)[C@@H](O)[C@H](O)[C@H]4O)C(C)(C)[C@@H]3CC[C@]12C)OO | Non-toxic
C[C@@H]1O[C@@H](OC[C@H]2O[C@@H](O[C@@](C)(C/C=C/C(C)(C)OO)[C@H]3CC[C@]4(C)[C@@H]3[C@H](O)C[C@@H]3[C@@]5(C)C[C@@H](O)[C@H](O[C@@H]6O[C@H](CO)[C@@H](O)[C@H](O)[C@H]6O[C@@H]6O[C@H](CO)[C@@H](O)[C@H](O)[C@H]6O)C(C)(C)[C@@H]5CC[C@]34C)[C@H](O)[C@@H](O)[C@@H]2O)[C@H](O)[C@H](O)[C@H]1O | Non-toxic
C=C(C)C(=O)CC[C@](C)(O[C@@H]1O[C@H](CO[C@@H]2O[C@H](CO)[C@@H](O)[C@H](O)[C@H]2O)[C@@H](O)[C@H](O)[C@H]1O)[C@H]1CC[C@]2(C)[C@@H]1[C@H](O)C[C@@H]1[C@@]3(C)C[C@@H](O)[C@H](O)C(C)(C)[C@@H]3CC[C@]12C | Non-toxic
CC(C)/C=C/C[C@](C)(O[C@@H]1O[C@H](CO[C@@H]2O[C@@H](C)[C@H](O)[C@@H](O)[C@H]2O)[C@@H](O)[C@H](O)[C@H]1O)[C@H]1CC[C@]2(C)[C@@H]1[C@H](O)C[C@@H]1[C@@]3(C)C[C@@H](O)[C@H](O)C(C)(C)[C@@H]3CC[C@]12C | Non-toxic
CC(C)(/C=C/C[C@](C)(O[C@@H]1O[C@H](CO[C@@H]2O[C@H](CO)[C@@H](O)[C@H](O)[C@H]2O)[C@@H](O)[C@H](O)[C@H]1O)[C@H]1CC[C@]2(C)[C@@H]1[C@H](O)C[C@@H]1[C@@]3(C)C[C@@H](O)[C@H](O)C(C)(C)[C@@H]3CC[C@]12C)OO | Non-toxic
C=C(C)C(=O)CC[C@](C)(O[C@@H]1O[C@H](CO[C@@H]2O[C@@H](C)[C@H](O)[C@@H](O)[C@H]2O)[C@@H](O)[C@H](O)[C@H]1O)[C@H]1CC[C@]2(C)[C@@H]1[C@H](O)C[C@@H]1[C@@]3(C)C[C@@H](O)[C@H](O)C(C)(C)[C@@H]3CC[C@]12C | Non-toxic
C=C(C)C(=O)CC[C@](C)(O[C@@H]1O[C@H](CO[C@@H]2O[C@@H](C)[C@H](O)[C@@H](O)[C@H]2O)[C@@H](O)[C@H](O)[C@H]1O)[C@H]1CC[C@]2(C)[C@@H]1[C@H](O)C[C@@H]1[C@@]3(C)C[C@@H](O)[C@H](O[C@@H]4O[C@H](CO)[C@@H](O)[C@H](O)[C@H]4O[C@@H]4O[C@H](CO)[C@@H](O)[C@H](O)[C@H]4O)C(C)(C)[C@@H]3CC[C@]12C | Non-toxic
CC(C)/C=C/C[C@](C)(O[C@@H]1O[C@H](CO[C@@H]2O[C@@H](C)[C@H](O)[C@@H](O)[C@H]2O)[C@@H](O)[C@H](O)[C@H]1O)[C@H]1CC[C@]2(C)[C@@H]1[C@H](O)C[C@@H]1[C@@]3(C)C[C@@H](O)[C@H](O[C@@H]4O[C@H](CO)[C@@H](O)[C@H](O)[C@H]4O)C(C)(C)[C@@H]3CC[C@]12C | Non-toxic
C[C@@H]1O[C@@H](OC[C@H]2O[C@@H](O[C@@](C)(C/C=C/C(C)(C)O)[C@H]3CC[C@]4(C)[C@@H]3[C@H](O)C[C@@H]3[C@@]5(C)C[C@@H](O)[C@H](O[C@@H]6O[C@H](CO)[C@@H](O)[C@H](O)[C@H]6O)C(C)(C)[C@@H]5CC[C@]34C)[C@H](O)[C@@H](O)[C@@H]2O)[C@H](O)[C@H](O)[C@H]1O | Non-toxic
CC(C)/C=C/C[C@](C)(O[C@@H]1O[C@H](CO[C@@H]2O[C@@H](C)[C@H](O)[C@@H](O)[C@H]2O)[C@@H](O)[C@H](O)[C@H]1O)[C@H]1CC[C@]2(C)[C@@H]1[C@H](O)C[C@@H]1[C@@]3(C)C[C@@H](O)[C@H](O[C@@H]4O[C@H](CO)[C@@H](O)[C@H](O)[C@H]4O[C@@H]4O[C@H](CO)[C@@H](O)[C@H](O)[C@H]4O)C(C)(C)[C@@H]3CC[C@]12C | Non-toxic
